In the library only some 5.1% were active in any assay of this set; here they are far more common.
E coli WT exp: growth inhibitors of wild-type E. coli, primary screen, strain BW25113, expanded library, OD600 | growth inhibition, % at 100 µM | OD600 absorbance | 0.15% of 98,000 active;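 active = growth inhibition above about 50% at one test dose, limit read from the data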;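 also: growth measured after 20 h incubation at 37 °C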
BAP1 block: inhibitors of BAP1 deubiquitinase, primary screen, biochemical, Ub-AMC fluorescence, kinetic | recombinant BAP1, Ub-AMC hydrolysis fluorescence kinetic; stronger effect = lower value | calls only at 20 µM | 0.48% of 72,000 active | AID 436, 2006;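 active = activity remaining at or below 50% of control, provided the compound also passes the data quality filters; inactive = the rest, including low values that fail the filters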;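 also: 100% = DMSO wells rate and 0% = substrate alone blank rate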
tolC growth inh: growth inhibitors of E. coli tolC mutant, primary screen, strain BW25113 ΔtolC::kan, 384-well; 2.2% of 65,000 active; AID 573, 2007; growth inhibition, % at 10 µM (by protocol); OD615;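 active = growth inhibition at or above a cutoff equal to the mean over every tested compound plus 3 SD, cut at about 60% in these data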;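 also: growth measured after 20 h incubation at 37 °C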
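Test system: tolC-deleted E. coli BW25113 | Medium: LB with kanamycin 50 µg/mL | Compound dosing: Single concentration, 10 µM final per compound | Schedule: 37 °C, 20 h exposure | Measured by: OD at 615 nm | Evaluation: Percent growth inhibition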
M1 agonist: M1 muscarinic receptor agonists, primary screen, CHO-M1 cells, Fluo-4 calcium, agonist mode; B-score at 10 µM; 3% of 64,000 active; Fluo-4 calcium fluorescence; stronger effect = higher value;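 active = fluorescence rise, raw or as B-score row- and column-corrected plate score, outside the 99.7% band of its plate's samples, either direction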
Hsp90 inh: tumor Hsp90 inhibitors, primary screen, cell lysate, fluorescence polarization, NCI-N417 lysate | AID 429, 2006 | inhibition, % at 30 µM | Cy3B-geldanamycin FP displacement | Heat shock protein HSP 90-alpha (Homo sapiens), P07900 | 0.35% of 64,000 active;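 active = inhibition above 50%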;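 also: 0% = tracer plus lysate wells and 100% = tracer alone without lysate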
M1 antagonist: antagonists of rat M1 muscarinic receptor. Muscarinic acetylcholine receptor M1 (Rattus norvegicus), P08482. CHO-M1 cells, Fluo-4 calcium, ACh EC80 antagonist mode; stronger effect = lower value. B-score at 10 µM. 3.4% of 64,000 active;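 active = calcium fluorescence response, raw or row-and-column corrected B-score, differing from the plate sample mean either way at a set confidence level, mostly lower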
Target sequence (P08482 whole entry, looked up): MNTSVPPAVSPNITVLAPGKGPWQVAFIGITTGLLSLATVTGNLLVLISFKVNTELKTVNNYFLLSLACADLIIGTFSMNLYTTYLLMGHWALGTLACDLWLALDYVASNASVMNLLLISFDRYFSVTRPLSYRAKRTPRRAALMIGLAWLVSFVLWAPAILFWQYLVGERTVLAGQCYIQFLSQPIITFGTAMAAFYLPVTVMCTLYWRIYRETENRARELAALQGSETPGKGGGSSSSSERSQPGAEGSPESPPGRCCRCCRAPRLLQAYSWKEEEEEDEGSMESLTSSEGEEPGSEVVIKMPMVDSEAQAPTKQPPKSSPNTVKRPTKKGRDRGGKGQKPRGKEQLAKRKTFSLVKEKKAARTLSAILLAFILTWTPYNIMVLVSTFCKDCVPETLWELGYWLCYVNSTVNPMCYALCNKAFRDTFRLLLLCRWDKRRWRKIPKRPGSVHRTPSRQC
M1 ag confirm: rat M1 muscarinic receptor agonists, confirmation, CHO-M1 cells, Fluo-4 calcium, duplicate retest; AID 1488, 2009; Fluo-4 calcium fluorescence, agonist mode; actives lie on both sides; fluorescence change (max-min) at 10 µM; 19% of 1,700 active; shares compounds with M1 agonist;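 active = fluorescence change differs from the solvent-only DMSO control mean at a set confidence level in both duplicate runs; inconclusive = differs from solvent-only control mean in just one of two runs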;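 also: an EC20 dose of acetylcholine follows compound addition during the same imaging run; raw fluorescence intensity difference in instrument units with no normalization to controls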
M4 ag counter: agonist activity at rat M4 receptor, confirmation, counter-screen for M1 allosteric modulator project, cell-based, agonist mode. shares compounds with M1 agonist. CHO M4/Gqi5 cells, Fluo-4 calcium fluorescence; actives lie on both sides. fluorescence change (max-min) at 10 µM. 9% of 1,700 active. AID 1741, 2009;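 active = fluorescence change differing from the plate's solvent-only control wells at 99.7% confidence in both duplicates, whether higher or lower; inconclusive = differs from solvent controls in only one of two duplicates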
* = called active by the depositor.

`Cc1ccc(NC(=O)c2ccc(-c3ccccc3)cc2)nc1` gave BAP1 block inactive.
For CCn1c(=O)cc(SCC(=O)N2CCN(c3ccccc3OC)CC2)c2ccccc21 the results were E coli WT exp -6, BAP1 block inactive, tolC growth inh 19, M1 agonist 4.5*, Hsp90 inh -2, M1 antagonist 0.31, M1 ag confirm inconclusive and M4 ag counter -30.
Screening Cc1ccc2c(c1)c1nc3ccccc3nc1n2CCN1CCOCC1 returned E coli WT exp 3, BAP1 block inactive, tolC growth inh 35, M1 agonist 7.2*, Hsp90 inh -3, M1 antagonist -0.02, M1 ag confirm -9 and M4 ag counter -21.
Screening c1ccc(N2CCN(c3nc(NCc4ccco4)c4ccccc4n3)CC2)cc1 returned E coli WT exp -3, BAP1 block inactive, tolC growth inh 3, M1 agonist 0.27, Hsp90 inh 0 and M1 antagonist -0.65.
`C=CCOC(=O)C1=C(C)OC(N)=C(C#N)C1c1ccoc1` (stereo not given) gave E coli WT exp 4, BAP1 block inactive, tolC growth inh 14, M1 agonist 21*, Hsp90 inh -3, M1 antagonist 0.74, M1 ag confirm 12 and M4 ag counter 0.98.
`CCn1c(SCC(=O)c2cc(C)n(-c3ccc(C(=O)OC)cc3)c2C)nnc1-c1cccnc1` gave E coli WT exp 2, BAP1 block inactive, tolC growth inh 12, M1 agonist 3.9*, Hsp90 inh -4, M1 antagonist -2.1, M1 ag confirm -20* and M4 ag counter inconclusive.
`CCCN(CCC)S(=O)(=O)c1ccc(C(=O)N2CCC(=O)c3ccccc32)cc1` gave E coli WT exp -7, BAP1 block inactive, tolC growth inh 24, M1 agonist 3.3*, Hsp90 inh -5, M1 antagonist -2.8*, M1 ag confirm -18 and M4 ag counter -64.
Screening COc1ccc(F)cc1CN1CCN(c2cc(C)nc3c4c(C)cc(C)nc4nn23)CC1 returned E coli WT exp 2, tolC growth inh 52, M1 agonist 3.5*, Hsp90 inh -3, M1 antagonist -0.92, M1 ag confirm inconclusive and M4 ag counter -38.
Cc1c(NC(=O)COc2ccc(Br)cc2)c(=O)n(-c2ccccc2)n1C was read as BAP1 block inactive.
CCc1ccc2nc3nc(C)cc(C)c3c(N)c2c1 was read as E coli WT exp 5.
For CCN(CC)CCN1C(=O)C(=O)/C(=C(/O)c2ccncc2)C1c1ccccc1F (stereo not given) the results were E coli WT exp -15, BAP1 block inactive, tolC growth inh -23, M1 agonist 35*, Hsp90 inh -1, M1 antagonist 0.047, M1 ag confirm -11 and M4 ag counter inconclusive.
CCOc1ccc(C(=O)Nc2c3c(nn2-c2ccc(OC)cc2)CSC3)cc1 was read as BAP1 block inactive.
Screening CCN(C(=O)COc1cc(=O)n(CC)c2ccccc12)c1cccc(Cl)c1 returned E coli WT exp -4, BAP1 block inactive, tolC growth inh 26, M1 agonist 4.4*, Hsp90 inh -5, M1 antagonist -0.75, M1 ag confirm -15 and M4 ag counter -28.
For Cc1c(C(=O)OCCOC(C)C)[nH]c2c1C(=O)CC(c1ccco1)C2 (stereo not given) the results were E coli WT exp 6, BAP1 block inactive, tolC growth inh 3, M1 agonist 6.7*, Hsp90 inh -3, M1 antagonist -2*, M1 ag confirm inconclusive and M4 ag counter -80*.
